Test results from ChEMBL document CHEMBL4346661, “Design, synthesis and evaluation of novel diaryl-1,5-diazoles derivatives bearing morpholine as potent dual COX-2/5-LOX inhibitors and antitumor agents” (Eur J Med Chem, 2019).

Columns and labels:
B16-F10 = assay: Antiproliferative activity against mouse B16F10 cells incubated for 48 hrs by MTT assay; type: functional, cell-based; conditions: B16-F10, 48 h
Method in brief: (§1)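 MTT assay on F10 (murine melanoma), HeLa, A549, MCF-7 and 293T (human renal epithelium) cells. IC50 given as mean ± SD of three independent experiments.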

HEK-293T = assay: Antiproliferative activity against human 293T cells incubated for 48 hrs by MTT assay; type: cell-based; method in brief: as §1
[1] = molecular target: T1, Prostaglandin G/H synthase 2 (Homo sapiens, UniProt P35354); assay: Inhibition of COX2 (unknown origin) using arachidonic acid as substrate incubated for 10 mins by Ellman's reagent based COX-1/COX-2 ELISA assay
T1 sequence (P35354 whole entry): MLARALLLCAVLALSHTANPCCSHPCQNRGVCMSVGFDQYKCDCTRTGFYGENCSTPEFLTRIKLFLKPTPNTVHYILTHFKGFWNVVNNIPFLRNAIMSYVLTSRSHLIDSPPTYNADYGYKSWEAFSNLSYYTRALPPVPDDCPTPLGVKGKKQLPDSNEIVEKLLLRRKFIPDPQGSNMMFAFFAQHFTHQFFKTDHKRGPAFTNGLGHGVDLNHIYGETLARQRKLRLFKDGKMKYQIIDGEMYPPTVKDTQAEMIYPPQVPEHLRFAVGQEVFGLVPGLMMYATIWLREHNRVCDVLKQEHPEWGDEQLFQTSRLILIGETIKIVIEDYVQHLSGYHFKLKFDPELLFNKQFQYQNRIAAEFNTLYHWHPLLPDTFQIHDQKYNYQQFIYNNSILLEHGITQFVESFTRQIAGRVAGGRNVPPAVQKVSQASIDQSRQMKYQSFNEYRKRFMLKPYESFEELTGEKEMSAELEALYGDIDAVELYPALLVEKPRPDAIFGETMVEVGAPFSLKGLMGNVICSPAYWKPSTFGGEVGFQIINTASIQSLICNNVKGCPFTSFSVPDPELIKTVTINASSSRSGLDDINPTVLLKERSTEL

HeLa = assay: Antiproliferative activity against human HeLa cells incubated for 48 hrs by MTT assay; type: functional, cell-based; method in brief: as §1
A549 = assay: Antiproliferative activity against human A549 cells incubated for 48 hrs by MTT assay; type: functional, cell-based; conditions: A549, 48 h; method in brief: as §1
MCF7 = assay: Antiproliferative activity against human MCF7 cells incubated for 48 hrs by MTT assay; type: functional, cell-based; conditions: MCF7, 48 h; method in brief: as §1
[2] = Inhibition of 5-LOX assessed as calcium ionophore A23187-stimulated LTB4 production preincubated for 30 mins followed by calcium ionophore A23187 addition and measured after 30 mins by ELISA

Row | IC50 (B16-F10) | IC50 [1] | IC50 (HeLa) | IC50 (A549) | IC50 (MCF7) | IC50 [2] | Structure (SMILES) | IC50 (HEK-293T)
1 | 10.3 µM | 0.19 µM | 13.2 µM | 14.5 µM | 14.4 µM | 1.32 µM | NS(=O)(=O)c1ccc(-n2nc(C(=O)N3CCSCC3)cc2-c2cccc(F)c2)cc1 | 176 µM
2 | 16.2 µM | 0.69 µM | > 100 µM | 26.1 µM | 16.5 µM | 1.19 µM | NS(=O)(=O)c1ccc(-n2nc(C(=O)N3CCOCC3)cc2-c2ccccc2)cc1 | 184 µM
3 | 24.2 µM | 0.85 µM | 20.8 µM | 16.5 µM | 25.8 µM | 0.86 µM | CCOc1ccc(-c2cc(C(=O)NCCN3CCOCC3)nn2-c2ccc(S(N)(=O)=O)cc2)cc1 | 155 µM
4 | 13 µM | 0.71 µM | > 100 µM | 19.2 µM | 16.3 µM | 0.98 µM | COc1ccc(-c2cc(C(=O)NCCCN3CCOCC3)nn2-c2ccc(S(N)(=O)=O)cc2)cc1 | 200 µM
5 | 21.8 µM | 0.39 µM | 27.7 µM | 25.2 µM | 20 µM | 2.59 µM | NS(=O)(=O)c1ccc(-n2nc(C(=O)N3CCOCC3)cc2-c2ccc(C(F)(F)F)cc2)cc1 | 199 µM
6 | 20.8 µM | 2.01 µM | 21.6 µM | 19.6 µM | 16 µM | 0.93 µM | COc1ccc(-c2cc(C(=O)N3CCOCC3)nn2-c2ccc(S(N)(=O)=O)cc2)cc1 | 207 µM
7 | 29.2 µM | 2.25 µM | > 100 µM | > 100 µM | 26 µM | 0.96 µM | COc1cccc(-c2cc(C(=O)N3CCOCC3)nn2-c2ccc(S(N)(=O)=O)cc2)c1 | 134 µM
8 | 20.2 µM | 1.11 µM | 29.8 µM | 21.5 µM | 18.8 µM | 0.79 µM | CCOc1ccc(-c2cc(C(=O)OCCN3CCOCC3)nn2-c2ccc(S(N)(=O)=O)cc2)cc1 | 116 µM
9 | > 100 µM | 7.64 µM | > 100 µM | > 100 µM | 15.4 µM | 0.72 µM | CCOc1ccc(-c2cc(C(=O)OCCCN3CCOCC3)nn2-c2ccc(S(N)(=O)=O)cc2)cc1 | 179 µM
10 | > 100 µM | 0.23 µM | > 100 µM | > 100 µM | 39.8 µM | 2.31 µM | NS(=O)(=O)c1ccc(-n2nc(C(=O)N3CCSCC3)cc2-c2ccc(Cl)cc2)cc1 | 232 µM
11 | 23.8 µM |  | 26.5 µM | 22.5 µM | 24.8 µM |  | NS(=O)(=O)c1ccc(-n2nc(C(=O)O)cc2-c2ccc(C(F)(F)F)cc2)cc1 | 190 µM
12 | > 100 µM | 0.35 µM | > 100 µM | > 100 µM | > 100 µM | 1.79 µM | NS(=O)(=O)c1ccc(-n2nc(C(=O)N3CCOCC3)cc2-c2ccc(Cl)cc2)cc1 | > 300 µM
13 | 13.7 µM | 1.05 µM | 26.7 µM | 18.2 µM | 19.8 µM | 0.87 µM | COc1ccc(-c2cc(C(=O)OCCCN3CCOCC3)nn2-c2ccc(S(N)(=O)=O)cc2)cc1 | 169 µM
14 | 12.1 µM | 1.28 µM | 16 µM | 17.7 µM | 14.6 µM | 1.21 µM | NS(=O)(=O)c1ccc(-n2nc(C(=O)N3CCSCC3)cc2-c2ccc(Br)cc2)cc1 | 197 µM
15 | 22 µM | 0.25 µM | 25.4 µM | 23 µM | 25.8 µM | 0.87 µM | NS(=O)(=O)c1ccc(-n2nc(C(=O)OCCN3CCOCC3)cc2-c2ccc(Cl)cc2)cc1 | 122 µM
16 | 22.7 µM | 0.56 µM | 22.4 µM | 17.7 µM | 17.2 µM | 0.82 µM | NS(=O)(=O)c1ccc(-n2nc(C(=O)OCCCN3CCOCC3)cc2-c2ccccc2)cc1 | 95.5 µM
17 | 14.6 µM | 0.24 µM | 17.9 µM | 24.6 µM | 15.8 µM | 1.33 µM | NS(=O)(=O)c1ccc(-n2nc(C(=O)N3CCOCC3)cc2-c2cccc(Cl)c2)cc1 | 114 µM
18 | 30.8 µM | 0.64 µM | 21.8 µM | > 100 µM | 39.2 µM | 0.96 µM | NS(=O)(=O)c1ccc(-n2nc(C(=O)NCCN3CCOCC3)cc2-c2ccccc2)cc1 | 151 µM
19 | 13.2 µM | 1.21 µM | 24.1 µM | 17.2 µM | 19.7 µM | 1.01 µM | COc1ccc(-c2cc(C(=O)N3CCSCC3)nn2-c2ccc(S(N)(=O)=O)cc2)cc1 | 211 µM
20 | > 100 µM | 0.16 µM | > 100 µM | > 100 µM | 15.8 µM | 1.01 µM | NS(=O)(=O)c1ccc(-n2nc(C(=O)NCCN3CCOCC3)cc2-c2ccc(F)cc2)cc1 | 112 µM
21 | 20.5 µM | 0.23 µM | > 100 µM | 27.5 µM | 20 µM | 0.89 µM | NS(=O)(=O)c1ccc(-n2nc(C(=O)N3CCOCC3)cc2-c2ccc(F)cc2)cc1 | 206 µM
22 | 19.5 µM | 0.87 µM | 20.4 µM | 17.6 µM | 15 µM | 0.91 µM | COc1ccc(-c2cc(C(=O)NCCN3CCOCC3)nn2-c2ccc(S(N)(=O)=O)cc2)cc1 | 144 µM
23 | 18.6 µM | 2.99 µM | 27.2 µM | 41.7 µM | 15 µM | 0.95 µM | CCOc1ccc(-c2cc(C(=O)N3CCOCC3)nn2-c2ccc(S(N)(=O)=O)cc2)cc1 | 116 µM
24 | 32.3 µM | 0.97 µM | 21.6 µM | > 100 µM | 16.5 µM | 0.97 µM | CCOc1ccc(-c2cc(C(=O)N3CCSCC3)nn2-c2ccc(S(N)(=O)=O)cc2)cc1 | 169 µM
25 | > 100 µM | 0.31 µM | 22.6 µM | 20 µM | 17.9 µM | 0.98 µM | NS(=O)(=O)c1ccc(-n2nc(C(=O)N3CCOCC3)cc2-c2ccc(Br)cc2)cc1 | 160 µM
26 | 26.8 µM | 5.47 µM | 21.4 µM | > 100 µM | 22.1 µM | 0.85 µM | NS(=O)(=O)c1ccc(-n2nc(C(=O)OCCCN3CCOCC3)cc2-c2ccc(Cl)cc2)cc1 | 189 µM
27 | 18.1 µM | 0.21 µM | > 100 µM | > 100 µM | 19.3 µM | 0.84 µM | NS(=O)(=O)c1ccc(-n2nc(C(=O)OCCN3CCOCC3)cc2-c2ccc(F)cc2)cc1 | 146 µM
28 | 12.9 µM | 0.91 µM | 19.2 µM | 17.8 µM | 15 µM | 0.84 µM | CCOc1ccc(-c2cc(C(=O)NCCCN3CCOCC3)nn2-c2ccc(S(N)(=O)=O)cc2)cc1 | 138 µM
